pIC50: −log10 of the molar value.
Assays:
[1] = tested on: HCT-116; assay: Induction of apoptosis in human HCT116 cells assessed as early apoptotic cells level pre-incubated with 20 uM pan-caspase inhibitor Z-VAD-FMK for 5 hrs followed by compound addition and further incubated for 48 hrs by Annexin V-FITC/PI staining based cytometry (reference value: 1.1%); format: functional; set-up: scale not given: the % may be the effect or the level left
[2] = tested on: RKO; assay: Cytotoxicity against human RKO cells assessed as reduction in cell viability incubated for 24 hrs by CCK8 assay; format: functional, cell-based
Procedure, shortened: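 Cells were seeded at 3×10^4 per well, grown 24 h, then exposed to increasing concentrations for 24 h. CCK-8 reagent was added for 1 h at 37 °C and absorbance was read at 450 nm. Cells were kept in McCoy's 5A with 10% FBS, and n=3.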

[3] = tested on: BGC-823; assay: Cytotoxicity against human BGC823 cells assessed as reduction in cell viability incubated for 24 hrs by MTT assay; format: functional, cell-based; conditions: BGC-823, 24 h
Procedure, shortened: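 Cells were kept in McCoy's 5A with 10% fetal bovine serum, streptomycin and 100 units·mL⁻¹ penicillin at 37 °C under 5% CO₂/95% air. Viability was read by MTT optical density. IC50 is the concentration that lowers optical density by 50% relative to untreated cells. Values are means with SD of at least three independent determinations.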

[4] = tested on: HCT-116; assay: Induction of apoptosis in Bax-/- human HCT116 cells assessed as late apoptotic cells level at 4 uM incubated for 48 hrs by Annexin V-FITC/PI staining based cytometry (reference value: 0.2%); format: functional
Procedure, shortened: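 Cells were plated at 5×10^5 per well and treated once 80% confluent. After trypsinisation and two washes in ice-cold PBS (pH 7.4), cells were stained with Annexin V-FITC and PI for 15 min at room temperature in the dark. Analysis was by flow cytometry. The legend gives vehicle or 4 µM for the p53-/- and Bax-/- lines.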

[5] = tested on: HCT-116; assay: Induction of apoptosis in human HCT116 cells assessed as viable cells level pre-incubated with 20 uM pan-caspase inhibitor Z-VAD-FMK for 5 hrs followed by compound addition and further incubated for 48 hrs by Annexin V-FITC/PI staining based cytometry (reference value: 98.7%); format: functional
[6] = tested on: HCT-116; assay: Induction of apoptosis in p53-/- human HCT116 cells assessed as late apoptotic cells level at 4 uM incubated for 48 hrs by Annexin V-FITC/PI staining based cytometry (reference value: 0.1%); format: functional
Procedure, shortened: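 HCT116 p53-/- cells (Vogelstein line) in McCoy's 5A with 10% FBS, 37 °C, 5% CO2. Seeded at 5×10^5 in 6-well plates, treated with vehicle or 4 μM at 80% confluence. After treatment, trypsinised, washed twice in ice-cold PBS pH 7.4, and stained in binding buffer with Annexin V-FITC and PI for 15 min at room temperature in the dark. Read by flow cytometry.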

## CCN(CC)CCCNC(=O)c1cn(CCCc2ccccc2)c2cc(Cl)ccc2c1=O.Cl
[1]
  Activity: 14.2%
[2]
  pIC50: 5.31
  growth inhibition (GI): Dose-dependent effect
[3]
  pIC50: 5.31
[4]
  Activity: 0.8%
[5]
  Activity: 80.4%
[6]
  Activity: 1.3%
